In ChEMBL document CHEMBL1649142, “Relationship between susceptibility to daptomycin in vitro and activity in vivo in a rabbit model of aortic valve endocarditis” (Antimicrob Agents Chemother, 2009):
Converted amounts (≈) assume the structure as drawn.

Experiments:
Staphylococcus aureus [1] = test: Antimicrobial activity against Staphylococcus aureus A0.5/B2.0 infected in New Zealand rabbit dual-infection aortic valve endocarditis model assessed as bacterial count of strain A0.5 in spleen at 12 mg/kg/day, iv for 4 days (reference value: 333 log10 CFU); assay type: functional
Staphylococcus aureus [2] = test: Antimicrobial activity against Staphylococcus aureus A0.5/B2.0 infected in New Zealand rabbit dual-infection aortic valve endocarditis model assessed as bacterial count of strain A0.5 in endocardial vegetation at 12 mg/kg/day, iv for 4 days (reference value: 280 log10 CFU); assay type: functional, Aorta
Staphylococcus aureus [3] = test: Antimicrobial activity against Staphylococcus aureus B2.0 infected in New Zealand rabbit aortic valve endocarditis model assessed as bacterial count in spleen at 18 mg/kg/day, iv for 4 days (reference value: 5.4+/-0.2 log10 CFU/g); assay type: functional
Staphylococcus aureus [4] = test: Antimicrobial activity against Staphylococcus aureus B2.0 infected in New Zealand rabbit aortic valve endocarditis model assessed as bacterial count in endocardial vegetation at 12 mg/kg/day, iv for 4 days (reference value: 7.3+/-1.0 log10 CFU/g); assay type: functional, Aorta
[5] = Half life in New Zealand rabbit at 12 mg/kg/day, iv […] by HPLC; assay type: ADME, organism-based, Oryctolagus cuniculus; set-up: route intravenous; conditions: in vivo
Procedure, shortened: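 Uninfected New Zealand White rabbits (n = 3 per group) were dosed once by IV bolus. Plasma was collected at 0.25, 0.5, 1, 2, 4 and 6 h and measured by validated HPLC. Half-life was obtained by noncompartmental analysis, with kel taken from the slope of the terminal log concentration-time curve.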

Staphylococcus aureus [6] = test: Antimicrobial activity against Staphylococcus aureus A0.5 infected in New Zealand rabbit aortic valve endocarditis model assessed as bacterial count in spleen at 12 mg/kg/day, iv for 4 days (reference value: 5.7+/-0.7 log10 CFU/g); assay type: functional
Staphylococcus aureus [7] = test: Antimicrobial activity against Staphylococcus aureus A0.5/B2.0 infected in New Zealand rabbit dual-infection aortic valve endocarditis model assessed as bacterial count in endocardial vegetation at 12 mg/kg/day, iv for 4 days (reference value: 7.8+/-0.4 log10 CFU/g); assay type: functional, Aorta
Staphylococcus aureus [8] = test: Antimicrobial activity against Staphylococcus aureus B2.0 infected in New Zealand rabbit aortic valve endocarditis model assessed as bacterial count in kidney at 12 mg/kg/day, iv for 4 days (reference value: 5.1+/-0.6 log10 CFU/g); assay type: functional
[9] = AUC in New Zealand rabbit at 18 mg/kg/day, iv for 4 days by HPLC; assay type: ADME, organism-based, Oryctolagus cuniculus; set-up: route intravenous; conditions: plasma
Staphylococcus aureus [10] = test: Antimicrobial activity against Staphylococcus aureus A0.5/B2.0 infected in New Zealand rabbit dual-infection aortic valve endocarditis model assessed as bacterial count in kidney at 12 mg/kg/day, iv for 4 days (reference value: 6.3+/-1.0 log10 CFU/g); assay type: functional
[11] = AUC in human at 6 mg/kg, iv by HPLC; assay type: ADME, organism-based; set-up: dose 6 mg/kg, route intravenous; conditions: plasma
Staphylococcus aureus [12] = test: Antimicrobial activity against Staphylococcus aureus A0.5/B2.0 infected in New Zealand rabbit dual-infection aortic valve endocarditis model assessed as bacterial count in spleen at 12 mg/kg/day, iv for 4 days (reference value: 6.0+/-0.3 log10 CFU/g); assay type: functional
Staphylococcus aureus [13] = test: Antimicrobial activity against rifampin-susceptible Staphylococcus aureus A by broth dilution method
Staphylococcus aureus [14] = test: Antimicrobial activity against Staphylococcus aureus A0.5 infected in New Zealand rabbit aortic valve endocarditis model assessed as bacterial count in endocardial vegetation at 12 mg/kg/day, iv for 4 days (reference value: 6.9+/-0.7 log10 CFU/g); assay type: functional
Staphylococcus aureus [15] = test: Antimicrobial activity against Staphylococcus aureus A0.5/B2.0 infected in New Zealand rabbit dual-infection aortic valve endocarditis model assessed as bacterial count of strain B2.0 in endocardial vegetation at 12 mg/kg/day, iv for 4 days (reference value: 320 log10 CFU); assay type: functional, Aorta
Staphylococcus aureus [16] = test: Antimicrobial activity against Staphylococcus aureus B2.0 infected in New Zealand rabbit aortic valve endocarditis model assessed as bacterial count in spleen at 12 mg/kg/day, iv for 4 days (reference value: 5.4+/-0.2 log10 CFU/g); assay type: functional
Staphylococcus aureus [17] = test: Antimicrobial activity against Staphylococcus aureus A0.5/B2.0 infected in New Zealand rabbit dual-infection aortic valve endocarditis model assessed as bacterial count of strain B2.0 in spleen at 12 mg/kg/day, iv for 4 days (reference value: 627 log10 CFU); assay type: functional
[18] = AUC in human at 10 mg/kg, iv by HPLC; assay type: ADME, organism-based; set-up: dose 10 mg/kg, route intravenous; conditions: plasma
[19] = Cmax in New Zealand rabbit at 18 mg/kg/day, iv […] measured after 15 mins […] by HPLC; assay type: ADME, organism-based, Oryctolagus cuniculus; set-up: dose 18 mg/kg/day, route intravenous; conditions: in vivo
Procedure, shortened: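 A single IV bolus (1 to 2 min, marginal ear vein) was given to healthy New Zealand White rabbits, three per group. Plasma was drawn from 0.25 to 6 h and assayed by validated HPLC. The reported value is the mean plasma concentration 15 min after the end of infusion, not a multi-day steady-state peak.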

Staphylococcus aureus [20] = test: Antimicrobial activity against Staphylococcus aureus A0.5 infected in New Zealand rabbit aortic valve endocarditis model assessed as bacterial count in spleen at 18 mg/kg/day, iv for 4 days (reference value: 6.1+/-0.2 log10 CFU/g); assay type: functional
Staphylococcus aureus [21] = test: Antimicrobial activity against Staphylococcus aureus B2.0 infected in New Zealand rabbit aortic valve endocarditis model assessed as bacterial count in kidney at 18 mg/kg/day, iv for 4 days (reference value: 5.1+/-0.6 log10 CFU/g); assay type: functional
Staphylococcus aureus [22] = test: Antimicrobial activity against Staphylococcus aureus A0.5 infected in New Zealand rabbit aortic valve endocarditis model assessed as bacterial count in spleen at 12 mg/kg/day, iv for 4 days (reference value: 6.1+/-0.2 log10 CFU/g); assay type: functional
Staphylococcus aureus [23] = test: Antimicrobial activity against rifampin-susceptible Staphylococcus aureus A by Etest
Staphylococcus aureus [24] = test: Antimicrobial activity against Staphylococcus aureus A0.5 infected in New Zealand rabbit aortic valve endocarditis model assessed as bacterial count in spleen at 18 mg/kg/day, iv for 4 days (reference value: 5.7+/-0.7 log10 CFU/g); assay type: functional
[25] = AUC in New Zealand rabbit at 12 mg/kg/day, iv for 4 days by HPLC; assay type: ADME, organism-based, Oryctolagus cuniculus; set-up: route intravenous; conditions: plasma
Staphylococcus aureus [26] = test: Antimicrobial activity against Staphylococcus aureus A0.5 infected in New Zealand rabbit aortic valve endocarditis model assessed as bacterial count in endocardial vegetation at 18 mg/kg/day, iv for 4 days (reference value: 6.9+/-0.7 log10 CFU/g); assay type: functional
Staphylococcus aureus [27] = test: Antimicrobial activity against Staphylococcus aureus B2.0 infected in New Zealand rabbit aortic valve endocarditis model assessed as bacterial count in endocardial vegetation at 18 mg/kg/day, iv for 4 days (reference value: 7.3+/-1.0 log10 CFU/g); assay type: functional, Aorta
Staphylococcus aureus [28] = test: Antimicrobial activity against rifampin-resistant Staphylococcus aureus B; assay type: functional

CCCCCCCCCC(=O)N[C@@H](Cc1c[nH]c2ccccc12)C(=O)N[C@H](CC(N)=O)C(=O)N[C@@H](CC(=O)O)C(=O)N[C@@H]1C(=O)NCC(=O)N[C@@H](CCCN)C(=O)N[C@@H](CC(=O)O)C(=O)N[C@H](C)C(=O)N[C@@H](CC(=O)O)C(=O)NCC(=O)N[C@H](CO)C(=O)N[C@@H]([C@H](C)CC(=O)O)C(=O)N[C@@H](CC(=O)c2ccccc2N)C(=O)O[C@@H]1C
log10CFU/g (Staphylococcus aureus [1]): 1
log10CFU/g (Staphylococcus aureus [2]): 2.3
log10CFU/g (Staphylococcus aureus [3]): 2.3
log10CFU/g (Staphylococcus aureus [4]): 6.3
half-life [5]: 5 h
log10CFU/g (Staphylococcus aureus [6]): 0
log10CFU/g (Staphylococcus aureus [7]): 5.3
log10CFU/g (Staphylococcus aureus [8]): 2.1
AUC at 96 h [9]: 965 µg·h/mL
log10CFU/g (Staphylococcus aureus [10]): 1.7
AUC [11]: 632 µg·h/mL
log10CFU/g (Staphylococcus aureus [12]): 2.3
MIC (Staphylococcus aureus [13]): 0.5 µg/mL (≈ 0.309 µM)
log10CFU/g (Staphylococcus aureus [14]): 0
log10CFU/g (Staphylococcus aureus [15]): 1.7
log10CFU/g (Staphylococcus aureus [16]): 3.2
log10CFU/g (Staphylococcus aureus [17]): 0
AUC [18]: 1040 µg·h/mL
Cmax [19]: 149 µg/mL
log10CFU/g (Staphylococcus aureus [20]): 0
log10CFU/g (Staphylococcus aureus [21]): 2.5
log10CFU/g (Staphylococcus aureus [22]): 0
MIC (Staphylococcus aureus [23]): 0.5 µg/mL (≈ 0.309 µM)
log10CFU/g (Staphylococcus aureus [24]): 0
AUC at 96 h [25]: 719 µg·h/mL
log10CFU/g (Staphylococcus aureus [26]): 0
log10CFU/g (Staphylococcus aureus [27]): 4.4
MIC (Staphylococcus aureus [28]): 2 µg/mL (≈ 1.23 µM)
